Experimental data of several laboratories.
Protocols differ between the studies behind these lines.

SMILES | species | matrix | route | dose | notes | quantity | value
CC(C)(C)c1ccc(O)c(CN(Cc2cc(C(C)(C)C)ccc2O)C2CCC(NC(N)=O)CC2)c1 (centres unmarked) | male C57BL/6 mouse | brain | oral | 10 mg/kg | single dose | Cmax | 550 ng/g
Cc1cc(Nc2cc(N3CCN(C)CC3)nc(/C=C/c3ccccc3)n2)n[nH]1 | human | plasma | oral | 60 mg/m² | multiple doses, patients | Vd/F | 699 L
CCNCCCNC/C=C\CNCCCNCC | human | plasma | intravenous | 100 mg | patients, infusion | Vd | 1.17 L/kg
COc1ccc([C@@H]2CN(C(=O)[C@@H](O)CO)C[C@@]2(C)[C@@H](C)O)cc1OC1CN(c2ccc(C)cn2)C1 | human | plasma | oral | 1.5 mg | single dose, healthy volunteers | Vd/F | 55.7 L
CO[C@H]1CC[C@H](N2C(=O)CNc3ncc(-c4ccc(C(C)(C)O)nc4)nc32)CC1 | human | plasma | oral | 45 mg | patients | Vd/F | 186 L
Cc1nc(-c2cnc(NC(C)C)n(C)c2=O)ccc1Oc1ccnc(-c2cnn(C)c2)c1 | female mouse | plasma | oral | 3.75 mg/kg | single dose | Cmax | 2780 ng/mL
COc1cc(C(=O)NC2CCN(C)CC2)c(F)cc1Nc1ncc(C(F)(F)F)c(Oc2cccc3c2C(=O)N(C)C3)n1 | human | plasma | oral | 100 mg | multiple doses, once daily, patients | Vd/F | 284 L
CC(C)(Sc1ccncc1-c1ccc(C#N)c2ccccc12)C(=O)O | male human | plasma | oral | 20 mg | single dose, fasted, healthy volunteers | Vd/F | 328 L
